In ChEMBL document CHEMBL4024770, “Augmentation of Anticancer Drug Efficacy in Murine Hepatocellular Carcinoma Cells by a Peripherally Acting Competitive N-Methyl-d-aspartate (NMDA) Receptor Antagonist” (J Med Chem, 2017):

Key:
[1] = species: Mus musculus; test: Antagonist activity at NMDA receptor in Nras driven p53 deficient mouse HCC cell membranes assessed as potentiation of 1 uM sorafenib-mediated antiproliferative activity by measuring cell viability at 100 uM after 72 hrs by resazurin assay (reference value: […] +/- […]%)
[2] = species: Mus musculus; test: Antagonist activity at NMDA receptor in Nras driven p53 deficient mouse HCC cell membranes assessed as Slc2a1 protein expression levels at 10 uM by […] analysis relative to control; set-up: scale not given: the % may be the effect or the level left
Summary of the method: (§1)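 Mouse Nras-driven p53−/− HCC cells in DMEM with 10% FBS, exposed 48 h with or without 10 μM antagonist, washed, pelleted and snap-frozen. Crude membrane fraction isolated. 50 μg protein reduced, alkylated, precipitated, then Lys-C digested (3 h, rt) and trypsin digested (1:100, 37°C, 16 h). One unique peptide per transporter quantified by multiplexed SRM/MRM LC-MS/MS against stable isotope-labelled standards. Unpaired two-tailed t-test versus control, n=4.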

[3] = system: Brain; test: Cmax in mouse brain at 10 mg/kg, ip administered as bolus dose measured at 30 mins by LC-MS/MS analysis; format: ADME, organism-based; set-up: dose 10 mg/kg, route intraperitoneal; conditions: in vivo, 0.5 h
Summary of the method: (§2)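 Adult male mice (25 ± 5 g) given a single 10 mg/kg i.p. bolus, prepared as a 5.0 mM solution in 0.9% NaCl. Animals were decapitated at five time points between 10 and 240 min. Plasma was precipitated with acetonitrile containing internal standard. Brain and liver were homogenized in water (1:3) and precipitated the same way. Analysis by LC-MS/MS, with AUC0–240, Cmax, tmax, t½β and liver/plasma ratio derived from the concentration-time data.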

[4] = system: Plasma; test: AUC (0 to 240 mins) in mouse plasma at 10 mg/kg, ip administered as bolus dose by LC-MS/MS analysis; format: ADME, organism-based; set-up: time < 4 hr, dose 10 mg/kg, route intraperitoneal; conditions: in vivo, 4 h; summary of the method: as §2
[5] = target: Glutamate receptor ionotropic, kainate 2 (Rattus norvegicus, UniProt P42260); test: Displacement of [3H]-KA from recombinant homomeric rat GluK2 (V,C,R)a receptor expressed in baculovirus infected Sf9 insect cell membranes by scintillation counting method
[6] = target: Ionotropic glutamate receptor NMDA 1/2D (Rattus norvegicus, UniProt P35439+Q62645); test: Antagonist activity at recombinant rat GluN1a/GluN2D expressed in Xenopus laevis oocytes assessed as inhibition of glycine/glutamate-mediated current responses by two-electrode voltage clamp method; format: cell-based
Summary of the method: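 Xenopus oocytes were injected with rat GluN1 and GluN2A–D cRNA (1:2) and recorded 2–6 days later by TEVC at room temperature, −40 mV, in Ba2+-containing recording solution, pH 7.4. Currents were evoked by 100 μM glycine plus glutamate at 2–3× EC50: 10 μM for GluN2A, 3 μM for GluN2B and GluN2C, 1 μM for GluN2D. IC50 from Hill fits per oocyte; Ki estimated.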

[7] = species: Mus musculus; test: Antagonist activity at NMDA receptor in Nras driven p53 deficient mouse HCC cell membranes assessed as decrease in Abcb1/Abcg2 protein expression levels by measuring sorafenib accumulation at 10 uM preincubated for 24 hrs followed by compound wash out and addition of sorafenib measured after 30 mins by LC/MS-MS method relative to control; set-up: scale not given: the % may be the effect or the level left
Summary of the method: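 Nras p53−/− HCC cells (1 × 10⁵/well) were pretreated 24 h with or without 10 μM. They were then washed 3× in warm HBSS (choline chloride, pH 7.4) and incubated at 37 °C with probe in HBSS. Incubation was 30 min for [3H]-digoxin, 20 μM fluorescein or 10 μM sorafenib, and 5 min for [14C]-L-leucine or [14C]-D-glucose. Cells were washed ice-cold and lysed in 0.1 M NaOH. Read-out was scintillation, fluorescence or LC-MS/MS, normalized to protein.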

[8] = Liver to plasma partition coefficient in mouse at 10 mg/kg, ip administered as bolus dose by LC-MS/MS analysis; format: ADME, organism-based; conditions: other tissue; summary of the method: as §2
[9] = system: Brain; test: AUC (0 to 240 mins) in mouse brain at 10 mg/kg, ip administered as bolus dose by LC-MS/MS analysis; format: ADME, organism-based; set-up: dose 10 mg/kg, time < 4 hr, route intraperitoneal; conditions: in vivo, 4 h; summary of the method: as §2
[10] = system: Plasma; test: Tmax in mouse plasma at 10 mg/kg, ip administered as bolus dose by LC-MS/MS analysis; format: ADME, organism-based; conditions: in vivo; summary of the method: as §2
[11] = species: Mus musculus; test: Antagonist activity at NMDA receptor in Nras driven p53 deficient mouse HCC cell membranes assessed as Abcb1 protein expression levels at 10 uM by […] analysis relative to control; set-up: scale not given: the % may be the effect or the level left; summary of the method: as §1
[12] = Displacement of [3H]-CGP-39653 from NMDA receptor in Sprague-Dawley rat brain synaptosomes after 60 mins by scintillation counting method; format: subcellular
[13] = species: Mus musculus; test: Antagonist activity at NMDA receptor in Nras driven p53 deficient mouse HCC cell membranes assessed as Slc7a5 protein expression levels at 10 uM by SMR/MRM analysis relative to control; set-up: scale not given: the % may be the effect or the level left
Summary of the method: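 Nras p53−/− mouse HCC cells were exposed to 10 μM for 48 h, washed, and pelleted. Crude membrane fractions (50 μg protein) were denatured in guanidine, reduced/alkylated and precipitated. They were then digested with Lys-C (rt, 3 h) and trypsin (37 °C, 16 h) with stable-isotope peptide standards. Slc7a5 was quantified by multiplexed SRM/MRM LC-MS/MS, one unique peptide per protein. Mean ± SEM, n=4, versus control.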

[14] = species: Mus musculus; test: Antagonist activity at NMDA receptor in Nras driven p53 deficient mouse HCC cell membranes assessed as LPS-stimulated PGE2 levels at 100 uM after 24 hrs by LC-MS/MS method (reference value: 162 +/- 7%); set-up: scale not given: the % may be the effect or the level left
Summary of the method: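 Nras-driven p53−/− mouse HCC cells in DMEM/10% FBS were incubated 24 h with or without 100 μM compound. This was done without LPS and with LPS (2.5 μg/mL) in the growth medium. Cells were washed with ice-cold HBSS and lysed in acetonitrile on ice. PGE2 in the lysates was quantified by LC-MS/MS and expressed as % of control. Mean ± SEM, n=3; one-way ANOVA/Tukey.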

[15] = Displacement of [3H]-AMPA from AMPA receptor in Sprague-Dawley rat brain synaptosomes after 30 mins by scintillation counting method; format: subcellular
[16] = species: Mus musculus; test: Antagonist activity at NMDA receptor in Nras driven p53 deficient mouse HCC cell membranes assessed as LPS-stimulated PGE2 levels at 10 uM after 24 hrs by LC-MS/MS method (reference value: 162 +/- 7%); set-up: scale not given: the % may be the effect or the level left
Summary of the method: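 Mouse Nras-driven p53−/− HCC cells in DMEM with 2 mM L-glutamine, 10% heat-inactivated FBS and penicillin/streptomycin. Cells incubated 24 h with or without antagonist, either without LPS or with 2.5 μg/mL LPS in the growth medium. Cells washed three times with ice-cold HBSS and lysed in acetonitrile on ice. PGE₂ in lysates measured by LC-MS/MS (LLOQ 1 nM) and expressed as % of control; n=3.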

[17] = system: Plasma; test: Elimination half life in mouse plasma at 10 mg/kg, ip administered as bolus dose by LC-MS/MS analysis; format: ADME, organism-based; conditions: in vivo; summary of the method: as §2
[18] = system: Liver; test: AUC (0 to 240 mins) in mouse liver at 10 mg/kg, ip administered as bolus dose by LC-MS/MS analysis; format: ADME, organism-based; set-up: dose 10 mg/kg, time < 4 hr, route intraperitoneal; conditions: in vivo, 4 h; summary of the method: as §2
[19] = species: Mus musculus; test: Antagonist activity at NMDA receptor in Nras driven p53 deficient mouse HCC cell membranes assessed as potentiation of 2.5 uM sorafenib-mediated antiproliferative activity by measuring cell viability at 100 uM after 72 hrs by resazurin assay (reference value: […] +/- […]%)

Sequence of Ionotropic glutamate receptor NMDA 1/2D (Q62645 whole entry, other chains not shown): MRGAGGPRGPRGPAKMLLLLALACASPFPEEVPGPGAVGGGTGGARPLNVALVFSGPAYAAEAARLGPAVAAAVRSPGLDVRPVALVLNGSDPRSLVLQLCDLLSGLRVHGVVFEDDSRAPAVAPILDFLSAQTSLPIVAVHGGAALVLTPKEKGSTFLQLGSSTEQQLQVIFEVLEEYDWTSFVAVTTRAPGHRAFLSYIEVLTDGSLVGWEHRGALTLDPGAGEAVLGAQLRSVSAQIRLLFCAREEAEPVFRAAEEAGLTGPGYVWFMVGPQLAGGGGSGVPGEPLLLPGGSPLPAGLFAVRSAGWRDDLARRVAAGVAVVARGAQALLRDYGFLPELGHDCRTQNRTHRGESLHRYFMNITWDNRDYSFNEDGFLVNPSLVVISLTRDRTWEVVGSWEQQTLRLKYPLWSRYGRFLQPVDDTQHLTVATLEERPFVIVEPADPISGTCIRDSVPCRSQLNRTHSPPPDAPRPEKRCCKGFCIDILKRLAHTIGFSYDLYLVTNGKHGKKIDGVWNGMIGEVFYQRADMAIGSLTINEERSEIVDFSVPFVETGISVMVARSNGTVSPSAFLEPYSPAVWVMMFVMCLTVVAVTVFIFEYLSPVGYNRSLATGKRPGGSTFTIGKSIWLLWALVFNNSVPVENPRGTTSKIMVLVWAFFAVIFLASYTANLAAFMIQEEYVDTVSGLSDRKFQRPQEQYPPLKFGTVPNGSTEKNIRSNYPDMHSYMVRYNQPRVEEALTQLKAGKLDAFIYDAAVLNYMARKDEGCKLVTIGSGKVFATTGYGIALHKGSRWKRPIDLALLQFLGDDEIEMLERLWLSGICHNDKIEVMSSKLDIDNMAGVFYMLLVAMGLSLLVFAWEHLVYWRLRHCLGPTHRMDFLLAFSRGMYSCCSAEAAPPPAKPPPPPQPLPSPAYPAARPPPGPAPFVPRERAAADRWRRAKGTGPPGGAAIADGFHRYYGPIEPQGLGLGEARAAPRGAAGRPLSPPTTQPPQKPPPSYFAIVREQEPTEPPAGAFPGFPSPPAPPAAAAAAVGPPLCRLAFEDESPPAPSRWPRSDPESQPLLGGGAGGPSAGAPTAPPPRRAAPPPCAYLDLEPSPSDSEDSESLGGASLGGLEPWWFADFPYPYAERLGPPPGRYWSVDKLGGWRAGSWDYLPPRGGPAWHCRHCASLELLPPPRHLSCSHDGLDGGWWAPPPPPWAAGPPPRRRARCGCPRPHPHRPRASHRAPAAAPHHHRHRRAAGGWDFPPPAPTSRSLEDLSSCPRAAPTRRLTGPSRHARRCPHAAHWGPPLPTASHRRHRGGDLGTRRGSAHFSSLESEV
Sequence of Glutamate receptor ionotropic, kainate 2 (P42260 whole entry): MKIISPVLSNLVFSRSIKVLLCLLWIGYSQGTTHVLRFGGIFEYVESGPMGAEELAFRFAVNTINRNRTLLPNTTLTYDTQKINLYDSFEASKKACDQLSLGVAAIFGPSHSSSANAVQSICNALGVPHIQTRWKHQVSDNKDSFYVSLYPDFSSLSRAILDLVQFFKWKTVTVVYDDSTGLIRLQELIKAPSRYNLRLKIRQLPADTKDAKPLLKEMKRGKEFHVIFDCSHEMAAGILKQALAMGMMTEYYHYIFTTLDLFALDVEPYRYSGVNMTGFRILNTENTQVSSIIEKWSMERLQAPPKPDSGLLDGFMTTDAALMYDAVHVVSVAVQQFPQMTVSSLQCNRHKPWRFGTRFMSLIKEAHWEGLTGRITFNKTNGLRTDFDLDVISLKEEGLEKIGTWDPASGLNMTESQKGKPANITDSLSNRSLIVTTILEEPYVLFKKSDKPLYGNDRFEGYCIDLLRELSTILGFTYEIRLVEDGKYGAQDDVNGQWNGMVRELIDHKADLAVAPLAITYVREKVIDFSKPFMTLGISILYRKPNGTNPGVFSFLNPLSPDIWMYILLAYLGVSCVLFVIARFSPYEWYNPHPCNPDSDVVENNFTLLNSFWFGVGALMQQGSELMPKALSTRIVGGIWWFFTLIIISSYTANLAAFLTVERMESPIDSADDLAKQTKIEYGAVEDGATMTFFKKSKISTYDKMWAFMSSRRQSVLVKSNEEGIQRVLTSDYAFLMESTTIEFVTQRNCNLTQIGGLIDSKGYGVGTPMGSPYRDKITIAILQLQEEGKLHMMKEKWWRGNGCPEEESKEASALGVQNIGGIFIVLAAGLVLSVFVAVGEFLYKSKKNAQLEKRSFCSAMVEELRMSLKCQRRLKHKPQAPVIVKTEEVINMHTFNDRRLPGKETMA

Activity [2]: 42%
Cmax [3]: 0.3 nmol/g
AUC [4]: 3020 nmol·min/g
Ki [5]: > 100 µM
IC50 [6]: 170 µM
Ki [6]: 41 µM
Activity [7]: 152%
Kp [8]: 0.19
AUC [9]: 13 nmol·min/g
Tmax [10]: 15 min
Activity [11]: 39%
Ki [12]: 630 nM
pKi [12]: 6.22
Activity [13]: 24%
Activity [14]: 96%
IC50 [15]: > 100 µM
Activity [16]: 127%
beta t1/2 [17]: 30 min
AUC [18]: 575 nmol·min/g
SMILES: Cl.O=C(O)c1cc([C@H]2CCN[C@@H]2C(=O)O)ccc1Cl
Activity [1]: 33%
Activity [19]: 30%
